Each structure is given as a SMILES string. Active and inactive are the calls of the source.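 The calls were made as follows, unless noted: active = viability loss from added drug above about 55%, and viability with drug at most 40%, in both replicates (limit read from the data, passing the limit was not always enough); inconclusive = both conditions met in only one replicate; inactive = neither replicate meets both conditions.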

These results are taken from PubChem BioAssay.

Assay [1] in a line: reduced viability of SK-BR-3 breast cancer cells – cell-based, 24 h, human, pilot screen (AID 572;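 active = viability at or below 10% of carrier control in both of two separate runs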;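 also: compound exposure lasted between 18 and 24 h rather than exactly 24 h; 100% = carrier-treated control wells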). Conditions: SK-BR-3 viability, CellTiter-Glo luminescence, at 10 µM, stronger effect = lower value. (In general: ATP-based viability assays read luminescence as a measure of living cells.)
Assay [2] in a line: HUVEC growth inhibition – cell-based, human, primary screen (AID 575;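 active = viability at or below 30% in both replicate assays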;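 also: 100% = median of untreated cell wells with 0.1% DMSO on each plate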). The settings on record: HUVEC proliferation, CellTiter-Glo luminescence, 72 h; at 10 µM; stronger effect = lower value. In short, it runs like this: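 Assay system: Primary human umbilical vein endothelial cells | Quantity: 1250 cells per well | Medium: Supplemented EBM, 2% fetal bovine serum | Detection: CellTiter-Glo luminescence measuring cellular ATP | Read-out: % viability vs DMSO wells | Plate: Collagen-coated 384-well format | Times: 72 h exposure, 37 °C, 5% CO2, 30 min RT equilibration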

Assay [3] is described as follows: H69AR cell proliferation blockers – human, duplicate replicates, primary screen (AID 580;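 active = viability at or under a set limit in both replicates, limit being median viability minus 3 SD, cut at about 48% in these data, passing the limit was not always enough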;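 also: 100% = mean luminescence of untreated wells and 0% = no signal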). The settings on record: H69AR lung tumor cells viability, ATP luminescence, 72 h; at 10 µM; stronger effect = lower value.
A short description of assay [4]: MRP1 drug-resistance reversers in H69AR cells – cell-based, doxorubicin co-treatment, pilot screen (AID 601). The settings on record: CellTiter-Glo, 72 h, at 10 µM; for differential viability (reversal): stronger effect = higher value.
The nature of assay [5]: yeast transport mutant growth inhibition pilot in 384-well plates, post-Golgi transport modulator project (AID 636; in the data active = inhibition above about 31%). The settings on record: absorbance 615 nm, about 18 h, stronger effect = higher value.
Assay [6] can be described thus: growth suppression of yeast trafficking mutant, preliminary HTS, modulators of trafficking downstream of Golgi apparatus project, 1536-format plate, OD 615 nm (AID 637; in the data active = inhibition above about 30%). The settings on record: yeast transport mutant growth, absorbance 615 nm, 18 h; stronger effect = higher value.
The mark [7] stands for this setting: H69AR cells + 2 uM doxorubicin, measured here: viability with 2 uM doxorubicin, stronger effect = lower value.
[8] abbreviates: H69AR cells, compound alone cytotoxicity.

By viability is commonly meant a read-out of living cells in per cent, often relative to untreated cells. For orientation: inhibition means the drop in the measured response relative to a control, in per cent. As for `Cc1[nH]nc(N=CC2=C(O)CC(C)(C)CC2=O)c1-c1ccccc1`, the viability was 85% (inactive) in assay [1]; 100% (inactive) in assay [2]; 88.6% (inactive) in assay [3]; 95.3% in assay [4] (setting [7]); 88.6% in assay [4] (setting [8]). The differential viability (reversal) in assay [4] (H69AR cells + 2 uM doxorubicin) is -6.69% (inactive). Besides, the figures for the inhibition in assay [5] and in assay [6] were -0.95% (inactive) and 1.09% (inactive), respectively.

As for `COc1ccc(C(=O)NC(=O)CSc2nnc(-c3ccco3)n2-c2ccccc2)cc1`, the viability was 90% (inactive) in assay [1]; 109% (inactive) in assay [2]; 105% (inactive) in assay [3]; 88.7% in assay [4] (setting [7]); 105% in assay [4] (setting [8]). The differential viability (reversal) in assay [4] (H69AR cells + 2 uM doxorubicin) was 16.3% (inactive). Further, the values for the inhibition in assay [5] and in assay [6] were -7.3% (inactive) and -0.55% (inactive), respectively.

Consider `COC(=O)c1ccc2c(c1)nc(C)n2CCO`, for which the viability is 104% (inactive) in assay [1]; 118% (inactive) in assay [2]; 99.4% (inactive) in assay [3]; 90.1% in assay [4] (setting [7]); 99.4% in assay [4] (setting [8]). The differential viability (reversal) in assay [4] (H69AR cells + 2 uM doxorubicin) was 9.26% (inactive). The inhibition was -3.78% (inactive) in assay [5] and -2% (inactive) in assay [6].

Regarding `COc1ccc(-c2noc(CSc3nc4ccccc4c(=O)n3-c3ccccc3)n2)cc1OC`, the viability in assay [1] is 69% (inactive); in assay [2] it was 110% (inactive); in assay [3], 87.1% (inactive); in assay [4] (setting [7]), 80.7%; in assay [4] (setting [8]) it was 87.1%. Further, the differential viability (reversal) in assay [4] (H69AR cells + 2 uM doxorubicin) was 6.39% (inactive). Besides, the inhibition is -9.04% (inactive) in assay [5] and -0.55% (inactive) in assay [6].

Consider `CCC(=O)Oc1ccc(C/C(=N\O)c2ccc(O)cc2O)o1`, for which the viability in assay [1] is 85% (inactive); in assay [2], 90.6% (inactive); in assay [3] it was 52.5% (inactive); in assay [4] (setting [7]), 85.5%; in assay [4] (setting [8]), 52.5%. Further, in assay [4] (H69AR cells + 2 uM doxorubicin), the differential viability (reversal) is -33% (inactive). The inhibition in assay [5] is 3.01% (inactive); in assay [6], 13.8% (inactive).

As to `Cc1cc(C)cc(NC(=O)CN(C)S(=O)(=O)c2cnc[nH]2)c1`, the viability in assay [1] is 113% (inactive); in assay [2], 104% (inactive); in assay [3], 100% (inactive); in assay [4] (setting [7]), 91.3%; in assay [4] (setting [8]) it was 100%. In assay [4] (H69AR cells + 2 uM doxorubicin), the differential viability (reversal) is 8.86% (inactive). In addition, the inhibition in assay [5] is -2.13% (inactive); in assay [6], -6.36% (inactive).

For the compound `O=C1NC(=O)C(CC(=O)N(c2ccccc2)C2(C(=O)NC3CCCC3)CCCCC2)N1` (stereo not drawn), the viability in assay [1] is 99% (inactive); in assay [2], 100% (inactive); in assay [3], 97.2% (inactive); in assay [4] (setting [7]), 88.9%; in assay [4] (setting [8]) it was 97.2%. Also, the differential viability (reversal) in assay [4] (H69AR cells + 2 uM doxorubicin) is 8.26% (inactive). Besides, the inhibition in assay [5] was -8.36% (inactive); in assay [6], 4.36% (inactive).

Consider `O=C(O)CCCc1ccccc1`, for which the viability in assay [1] was 97% (inactive); in assay [2] it was 91.8% (inactive); in assay [3], 98% (inactive); in assay [4] (setting [7]), 96.4%; in assay [4] (setting [8]), 98%. Moreover, in assay [4] (H69AR cells + 2 uM doxorubicin), the differential viability (reversal) was 1.58% (inactive). Further, the values for the inhibition in assay [5] and in assay [6] were -0.91% (inactive) and 8% (inactive), respectively.

Regarding `O=C(O)CCc1ccc(-c2cccs2)n1NC(=O)c1ccccc1Br`, the viability in assay [1] is 96% (inactive); in assay [2], 104% (inactive); in assay [3], 106% (inactive); in assay [4] (setting [7]), 89.5%; in assay [4] (setting [8]) it was 106%. Also, the differential viability (reversal) in assay [4] (H69AR cells + 2 uM doxorubicin) was 16% (inactive). Moreover, the inhibition was -6.71% (inactive) in assay [5] and 4.36% (inactive) in assay [6].

On to `COc1cc(C(=O)NCC(=O)OCC(=O)c2ccc[nH]2)cc(OC)c1OC`, for which the viability was 76% (inactive) in assay [1]; 101% (inactive) in assay [2]; 91.5% (inactive) in assay [3]; 95.3% in assay [4] (setting [7]); 91.5% in assay [4] (setting [8]). For the same compound, the differential viability (reversal) in assay [4] (H69AR cells + 2 uM doxorubicin) was -3.86% (inactive). Besides, the inhibition in assay [5] was -4.38% (inactive); in assay [6] it was -0.55% (inactive).

Consider `CCOc1cc(C(=O)N(C)Cc2cc3ccccc3[nH]c2=O)cc(OCC)c1OCC`, for which the viability was 92% (inactive) in assay [1]; 107% (inactive) in assay [2]; 98.6% (inactive) in assay [3]; 96.6% in assay [4] (setting [7]); 98.6% in assay [4] (setting [8]). Further, the differential viability (reversal) in assay [4] (H69AR cells + 2 uM doxorubicin) was 2.04% (inactive). The inhibition in assay [5] was -7.43% (inactive); in assay [6], -4.18% (inactive).
